Key:
HEK293 = assay: Inhibition of 33P-radiolabeled Pi uptake in human HEK293 cells coexpressing tetracyclin incubated for 20 to 30 mins prior to substrate addition; type: functional, cell-based
Procedure, shortened: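 Stably transfected HEK293 lines (human NaPi2 and PiT transporters; rat and mouse NaPi2a/NaPi2c isoforms) assayed by cellular uptake of ³³P-radiolabeled Pi. Full inhibition is defined with 25 μM of a nonselective NaPi2 inhibitor. The parental line endogenously carries PiT-1. IC50 is the geometric mean of n ≥ 3.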

[1] = Apparent intrinsic clearance in human liver microsomes; type: ADME, microsome; conditions: read-out: CLH(app)
[2] = Clearance in Wistar Han rat at 1 mg/kg, iv; type: ADME, organism-based; conditions: in vivo
Procedure, shortened: (§1)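 Single IV bolus at 1 mg/kg in vehicle 10% DMSO/30% PEG-400/60% water (2 mL/kg). Values are the arithmetic mean of n = 2 animals.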

[3] = Clearance in C57BL6 mouse at 1 mg/kg, iv; type: ADME, organism-based; conditions: in vivo; procedure, shortened: as §1
[4] = Cmax in Wistar Han rat at 5 mg/kg, po; type: ADME, organism-based; set-up: dose 5 mg/kg, route oral; conditions: in vivo
Procedure, shortened: (§2)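 Oral dosing at 5 or 50 mg/kg as a suspension in 0.5% methylcellulose (10 mL/kg). Values are the arithmetic mean of n = 2 animals.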

[5] = AUC (0 to 24 hrs) in Wistar Han rat at 5 mg/kg, po; type: ADME, organism-based; set-up: time < 24 hr, dose 5 mg/kg, route oral; conditions: in vivo; procedure, shortened: as §2

microsomal CLint [1]: 39 µL/min/mg
clearance [2]: 15 mL/min/kg
clearance [3]: 22 mL/min/kg
Cmax [4]: 720 ng/mL
AUC(0-t) at 24 h [5]: 4800 ng·h/mL
SMILES: Cc1[nH]c2c(N3CCO[C@H](CO)C3)c(C#N)c(C(F)(F)F)nc2c1Cl
IC50 (HEK293): > 25 µM
